ChEMBL document CHEMBL1148905, “Cytotoxic constituents of roots of Chaerophyllum hirsutum” (J Nat Prod, 2004)
Structures can show the parent of a compound that is named as a salt.

Columns and labels:
Assay type in all cases: functional, cell-based
LoVo [1] = assay: Cytotoxicity against human LoVo cells after 72 hrs by MTT assay
Procedure, shortened: (§1)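 Parental LoVo and the mdr-expressing (P-glycoprotein) LoVo/Doxo intestinal adenocarcinoma lines cultured in Ham's F12. Exponentially growing cells seeded at 5 × 10^4 cells/mL and allowed 18 h adherence before drug. MTT viability at 72 h. Growth as % of untreated controls, IC50 by linear regression. Mean ± SEM, three independent experiments. Doxorubicin hydrochloride as reference.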

LoVo [2] = assay: Cytotoxicity against human doxorubicin-resistant LoVo cells after 72 hrs by MTT assay; procedure, shortened: as §1
HT-1080 = assay: Cytotoxicity against human HT1080 cells after 72 hrs by MTT assay; settings: HT-1080, 72 h
Procedure, shortened: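 HT1080 cells grown in DMEM with 10% FBS, penicillin G and streptomycin. Exponentially growing cultures seeded at 5 × 10^4 cells/mL and left to adhere 18 h before drug addition. MTT viability read after 72 h. Growth as % of untreated controls, IC50 by linear regression. Mean ± SEM of three independent experiments. Doxorubicin hydrochloride as reference.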

HL-60 = assay: Cytotoxicity against human HL60 cells after 72 hrs by MTT assay; settings: HL-60, 72 h
Procedure, shortened: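 HL-60 leukaemia cells in exponential growth, resuspended at 1 × 10^5 cells/mL in RPMI 1640 with 10% FBS, penicillin G and streptomycin. Drug exposure for 72 h, then viability by MTT. Growth at each concentration expressed as % of untreated controls. IC50 (50% growth inhibition) by linear regression. Mean ± SEM of three independent experiments. Doxorubicin hydrochloride as reference.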

Row | SMILES | IC50 (LoVo [1]) [µM] | IC50 (LoVo [2]) [µM] | IC50 (HT-1080) [µM] | IC50 (HL-60) [µM]
1 | O=C(O)/C(=C/c1ccc(O)cc1)[C@@H](C(=O)O)C(=O)c1ccc(O)cc1 | 16.4 | 19.6 | 30.6 | 11.5
2 | O=C1O[C@@H](c2ccc(O)cc2)[C@H](C(=O)O)/C1=C\c1ccc(O)cc1 (relative stereo) | 13.9 | > 40 | 36 | 11.3
3 | COc1cccc2c1C(=O)c1c(O)c3c(c(O)c1C2=O)C[C@@](O)(C(=O)CO)C[C@@H]3O[C@H]1C[C@H](N)[C@H](O)[C@H](C)O1 [DOXORUBICIN HYDROCHLORIDE] | 0.2 | 13.2 | 0.012 | 0.01
4 | C=C[C@@H](O)C#CC#C[C@@H](O)/C=C\CCCCCCC [FALCARINDIOL] | 4.3 | > 40 | 13 | 8.9
5 | COC(=O)/C=C/c1ccc(O)c(O)c1 [METHYLCAFFEATE] | 5.8 | > 40 | 11.1 | 7.5
6 | COc1cc2ccc(=O)oc2cc1O [SCOPOLETIN] | 7.3 | 18.5 | 12.5 | 9.5
